Results: ChEMBL document CHEMBL1134539, “Significance of asymmetric sites in choosing siderophores as deferration agents” (J Med Chem, 2001)
Where “and” joins values, the source holds several entries; their conditions need not be identical. Equal entries are not always repeated.

Key:
Paracoccus denitrificans [1] = experiment: Maximum velocity of accumulation of [55Fe]-labeled low-affinity component complexes by Paracoccus denitrificans; assay type: functional, organism-based; set-up: unit not given here
Procedure, shortened: (§1)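 Late log-phase P. denitrificans (ATCC 17741), grown in defined low-iron medium with 0.5 μM Fe(III), washed and resuspended in transport buffer to OD660 1.00. Suspensions were preincubated 15 min at 30 °C with shaking before [55Fe] ferric chelate was added at 0.1–5.0 μM. Samples were taken every 20 s for 2 min, stopped in chilled buffer, filtered, rinsed and scintillation counted. Initial rates were expressed per mg protein, and Km and Vmax were taken from Lineweaver–Burk fits.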

Rattus norvegicus = experiment: Iron clearance was stimulated by the compound was expressed as % efficiency by subcutaneous dose of 150 umol/kg; assay type: functional
Procedure, shortened: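 Bile duct-cannulated, non-iron-overloaded male Sprague–Dawley rats (about 400 g) were kept in metabolic cages and given one sc dose of 150 µmol/kg. Bile was collected every 3 h and urine every 24 h over 48 h. Efficiency is the excreted iron minus that of control animals, divided by the theoretical iron excretion from dose and coordination chemistry.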

[2] = Iron clearance was stimulated by the compound was expressed as % distribution of excreted Fe in bile by subcutaneous dose of 150 umol/kg; assay type: ADME; settings: in vivo, sc
Procedure, shortened: (§2)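 Non-iron-overloaded, bile duct-cannulated male Sprague–Dawley rats (about 400 g), housed in metabolic cages with free access to water. Single sc injection at 150 µmol/kg. Bile was collected at 3-h intervals for 48 h and urine every 24 h. Excreted iron was apportioned between bile and urine.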

[3] = Iron clearance was stimulated by the compound was expressed as % distribution of excreted Fe in urine by subcutaneous dose of 150 umol/kg; assay type: ADME; settings: in vivo, sc; procedure, shortened: as §2
Paracoccus denitrificans [4] = experiment: Michaelis-Menten constant for accumulation of [55Fe]-labeled low-affinity component complexes by Paracoccus denitrificans; assay type: functional, organism-based; procedure, shortened: as §1
Paracoccus denitrificans [5] = experiment: Maximum velocity of accumulation of [55Fe]-labeled high-affinity component complexes by Paracoccus denitrificans; assay type: functional, organism-based; set-up: unit not given here; procedure, shortened: as §1
Paracoccus denitrificans [6] = experiment: Michaelis-Menten constant for accumulation of [55Fe]-labeled high-affinity component complexes by Paracoccus denitrificans; assay type: functional, organism-based; procedure, shortened: as §1

Km (Paracoccus denitrificans [6]) [µM]	SMILES	Vmax (Paracoccus denitrificans [1])	Efficiency (Rattus norvegicus) [%]	Distribution of excreted Fe [2] [%]	Distribution of excreted Fe [3] [%]	Km (Paracoccus denitrificans [4])	Vmax (Paracoccus denitrificans [5])
–	C[C@@H]1OC(c2cccc(O)c2O)=N[C@H]1C(=O)N(CCCNC(=O)c1cccc(O)c1O)CCCNC(=O)c1cccc(O)c1O	96	16	90.8	9.2	3.5 µM	–
0.11	C[C@H]1OC(c2cccc(O)c2O)=N[C@@H]1C(=O)N(CCCCNC(=O)c1cccc(O)c1O)CCCNC(=O)c1cccc(O)c1O	245 and 247	–	–	–	0.55 µM and 0.53 µM	157 and 153
0.17	C[C@H]1OC(c2cccc(O)c2O)=N[C@@H]1C(=O)N(CCCCNC(=O)c1cccc(O)c1O)CCCCNC(=O)c1cccc(O)c1O	229	–	–	–	1 µM	138

SMILES	Km (Paracoccus denitrificans [6]) [µM]	Vmax (Paracoccus denitrificans [1])	Efficiency (Rattus norvegicus) [%]	Distribution of excreted Fe [2] [%]	Distribution of excreted Fe [3] [%]	Km (Paracoccus denitrificans [4])	Vmax (Paracoccus denitrificans [5])
C[C@H]1OC(c2cccc(O)c2O)=NC1C(=O)N(CCCNC(=O)c1cccc(O)c1O)CCCNC(=O)c1cccc(O)c1O (stereo not given in full)	0.23	413	13.8	84.6	15.4	2.2 µM	129
